Experimental data: PubChem BioAssay
Activity calls are given as the source filed them. Unless noted, no stated cut-off is given here; in the data, active means inhibition above about 31%; inactive means the rest.

How the values were obtained:
[1] = HUVEC growth inhibition – cell-based, human, primary screen (AID 575;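 active means viability at or below 30% in both replicate assays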;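 further: 100% = median of untreated cell wells with 0.1% DMSO on each plate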); conditions: HUVEC proliferation, CellTiter-Glo luminescence, 72 h; at 10 µM; stronger effect = lower value
Summary of the method: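 Assay system: primary human umbilical vein endothelial cells / Buffer or medium: endothelial basal medium with 2% FBS plus growth supplements / Compound dosing: one dose, 10 µM final, 0.1% DMSO / Timing: 72 h treatment at 37 °C / Signal: CTG luminescence / Benchmarks: 32 DMSO-only cell-control wells (high), 32 MePR drug-control wells (low) per plate / Plate: collagen-coated 384-well format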

[2] = H69AR cell proliferation blockers – human, duplicate replicates, primary screen (AID 580;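 active means viability at or under a set limit in both replicates, limit being median viability minus 3 SD, cut at about 48% in these data, passing the limit was not always enough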;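 further: 100% = mean luminescence of untreated wells and 0% = no signal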); conditions: H69AR lung tumor cells viability, ATP luminescence, 72 h; at 10 µM; stronger effect = lower value
[3] = MRP1 drug-resistance reversers in H69AR cells – cell-based, doxorubicin co-treatment, pilot screen (AID 601;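 active means viability loss from added drug above about 55%, and viability with drug at most 40%, in both replicates, limit read from the data, passing the limit was not always enough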); conditions: CellTiter-Glo, 72 h, at 10 µM; for differential viability (reversal): stronger effect = higher value
[4] = yeast transport mutant growth inhibition pilot in 384-well plates, post-Golgi transport modulator project (AID 636); conditions: absorbance 615 nm, about 18 h, stronger effect = higher value
[5] = growth suppression of yeast trafficking mutant, preliminary HTS, modulators of trafficking downstream of Golgi apparatus project, 1536-format plate, OD 615 nm (AID 637; in the data active means inhibition above about 30%); conditions: yeast transport mutant growth, absorbance 615 nm, 18 h; stronger effect = higher value
[6] = H69AR cells + 2 uM doxorubicin, measured here: viability with 2 uM doxorubicin, stronger effect = lower value
[7] = H69AR cells, compound alone cytotoxicity

**Q.** Which results are given for `Cc1ccc(-c2ccc(/C=N/n3cnnc3)o2)cc1Cl`?
**A.** viability [1]: 87.2% (inactive); viability [2]: 101% (inactive); differential viability (reversal) ([3]; H69AR cells + 2 uM doxorubicin): 4.54% (inactive); viability [3, 6]: 96.3%; viability [3, 7]: 101%; inhibition [4]: -2.08% (inactive); inhibition [5]: 86.2% (active)

**Q.** With `COc1ccc(C)cc1-n1nnnc1SCC(=O)NC(=O)NCc1ccco1` as the molecule, how does the viability [1] read?
**A.** Its viability is 90.9% (inactive).

**Q.** What about the viability [2] of the same molecule?
**A.** The viability was 87.3% (inactive).

**Q.** And the differential viability (reversal) ([3]; H69AR cells + 2 uM doxorubicin)?
**A.** The differential viability (reversal) was 9.23% (inactive).

**Q.** What about the viability [3, 6] of the same molecule?
**A.** Its viability is 78.1%.

**Q.** What about the viability [3, 7] of the same molecule?
**A.** Its viability is 87.3%.

**Q.** And the inhibition [4]?
**A.** Its inhibition is -1.69% (inactive).

**Q.** What about the inhibition [5] of the same molecule?
**A.** Its inhibition is 3.17% (inactive).

**Q.** For `CC(=O)N1CCN(S(=O)(=O)c2ccc(S(=O)(=O)NCC(C)C)cc2)CC1`, which viability [1] is on record?
**A.** The viability was 111% (inactive).

**Q.** And the viability [2]?
**A.** The viability was 88.5% (inactive).

**Q.** What about the differential viability (reversal) ([3]; H69AR cells + 2 uM doxorubicin) of the same molecule?
**A.** The differential viability (reversal) was 2.16% (inactive).

**Q.** What about the viability [3, 6] of the same molecule?
**A.** Its viability is 86.4%.

**Q.** And the viability [3, 7]?
**A.** Its viability is 88.5%.

**Q.** And the inhibition [4]?
**A.** Its inhibition is -5.73% (inactive).

**Q.** And the inhibition [5]?
**A.** Its inhibition is 0.16% (inactive).

**Q.** Which results are given for `CON(C)c1nc(Oc2ccc(=O)[nH]n2)nc(N(C)C)n1`?
**A.** viability [1]: 87.6% (inactive); viability [2]: 97.9% (inactive); differential viability (reversal) ([3]; H69AR cells + 2 uM doxorubicin): 11.8% (inactive); viability [3, 6]: 86.2%; viability [3, 7]: 97.9%; inhibition [4]: -4.4% (inactive); inhibition [5]: 4.44% (inactive)

**Q.** For `Nc1nc(CN2CCOCC2)cs1`, which viability [1] is on record?
**A.** The viability was 101% (inactive).

**Q.** And the viability [2]?
**A.** Its viability is 100% (inactive).

**Q.** And the differential viability (reversal) ([3]; H69AR cells + 2 uM doxorubicin)?
**A.** The differential viability (reversal) was 3.83% (inactive).

**Q.** And the viability [3, 6]?
**A.** The viability was 96.1%.

**Q.** What about the viability [3, 7] of the same molecule?
**A.** The viability was 100%.

**Q.** What about the inhibition [4] of the same molecule?
**A.** Its inhibition is -1.69% (inactive).

**Q.** What about the inhibition [5] of the same molecule?
**A.** Its inhibition is 0.95% (inactive).

**Q.** Which results are given for `CCC(=O)n1nc(-c2ccco2)nc1N`?
**A.** viability [1]: 113% (inactive); viability [2]: 110% (inactive); differential viability (reversal) ([3]; H69AR cells + 2 uM doxorubicin): 11.3% (inactive); viability [3, 6]: 98.2%; viability [3, 7]: 110%; inhibition [4]: 0.53% (inactive); inhibition [5]: 5.4% (inactive)

**Q.** What does the source list for `O=C1CCCc2c1nn(-c1ccccc1)[n+]2[O-]`?
**A.** viability [1]: 110% (inactive); viability [2]: 98.1% (inactive); differential viability (reversal) ([3]; H69AR cells + 2 uM doxorubicin): 1.57% (inactive); viability [3, 6]: 96.5%; viability [3, 7]: 98.1%; inhibition [4]: -5.33% (inactive); inhibition [5]: -5.4% (inactive)

**Q.** What does the source list for `CN(Cc1nc(-c2ccncc2)no1)S(=O)(=O)c1ccc(Br)cc1`?
**A.** viability [1]: 90.4% (inactive); viability [2]: 89.6% (inactive); differential viability (reversal) ([3]; H69AR cells + 2 uM doxorubicin): -4.28% (inactive); viability [3, 6]: 93.9%; viability [3, 7]: 89.6%; inhibition [4]: -5.32% (inactive); inhibition [5]: 1.75% (inactive)

**Q.** Which results are given for `FC(F)(F)c1cc(-c2ccco2)nc(-n2nnc3ccccc32)n1`?
**A.** viability [1]: 59.5% (inactive); viability [2]: 79.8% (inactive); differential viability (reversal) ([3]; H69AR cells + 2 uM doxorubicin): 1.45% (inactive); viability [3, 6]: 78.3%; viability [3, 7]: 79.8%; inhibition [4]: -0.91% (inactive); inhibition [5]: 0.32% (inactive)

**Q.** For `Cc1cccc2cc(CN(Cc3nnnn3Cc3ccco3)C3CCCC3)c3nnnn3c12`, which viability [1] is on record?
**A.** The viability was 86.8% (inactive).

**Q.** What about the viability [2] of the same molecule?
**A.** Its viability is 85.6% (inactive).

**Q.** What about the inhibition [4] of the same molecule?
**A.** The inhibition was 68.2% (active).

**Q.** What about the inhibition [5] of the same molecule?
**A.** The inhibition was 4.44% (inactive).

**Q.** For `CCOC(=O)c1sc(NC(=O)CSc2nc3c(cc2C#N)CCC3)c(C#N)c1C`, which viability [1] is on record?
**A.** Its viability is 74.7% (inactive).

**Q.** What about the viability [2] of the same molecule?
**A.** The viability was 91.1% (inactive).

**Q.** What about the differential viability (reversal) ([3]; H69AR cells + 2 uM doxorubicin) of the same molecule?
**A.** The differential viability (reversal) was -8.41% (inactive).

**Q.** What about the viability [3, 6] of the same molecule?
**A.** Its viability is 99.5%.

**Q.** What about the viability [3, 7] of the same molecule?
**A.** Its viability is 91.1%.

**Q.** And the inhibition [4]?
**A.** The inhibition was -5% (inactive).

**Q.** And the inhibition [5]?
**A.** Its inhibition is -0.32% (inactive).

**Q.** With `CCOC(=O)c1c(COC(=O)c2ccco2)nc2ccccc2[n+]1[O-]` as the molecule, how does the viability [1] read?
**A.** The viability was 90.3% (inactive).

**Q.** And the viability [2]?
**A.** Its viability is 87.2% (inactive).

**Q.** What about the differential viability (reversal) ([3]; H69AR cells + 2 uM doxorubicin) of the same molecule?
**A.** Its differential viability (reversal) is 2.55% (inactive).

**Q.** And the viability [3, 6]?
**A.** Its viability is 84.6%.

**Q.** What about the viability [3, 7] of the same molecule?
**A.** The viability was 87.2%.

**Q.** What about the inhibition [4] of the same molecule?
**A.** Its inhibition is -5.73% (inactive).

**Q.** And the inhibition [5]?
**A.** The inhibition was 3.97% (inactive).

**Q.** What does the source list for `CC(=O)Nc1cccc(-c2nnc(-c3ccccc3)o2)c1`?
**A.** viability [1]: 88.8% (inactive); viability [2]: 92.6% (inactive); differential viability (reversal) ([3]; H69AR cells + 2 uM doxorubicin): 6.77% (inactive); viability [3, 6]: 85.8%; viability [3, 7]: 92.6%; inhibition [4]: -5.58% (inactive); inhibition [5]: -1.9% (inactive)

**Q.** Which results are given for `CCc1nnc(NC(=O)CSc2nnc(-c3ccoc3C)n2CC(C)C)s1`?
**A.** viability [1]: 85.8% (inactive); viability [2]: 106% (inactive); differential viability (reversal) ([3]; H69AR cells + 2 uM doxorubicin): 12.6% (inactive); viability [3, 6]: 93.8%; viability [3, 7]: 106%; inhibition [4]: -4.67% (inactive); inhibition [5]: 11.3% (inactive)

**Q.** Which results are given for `O=C(O)C1C2CCC(C2)C1C(=O)NCCCn1ccnc1` (configuration not stated)?
**A.** viability [1]: 112% (inactive); viability [2]: 90.6% (inactive); differential viability (reversal) ([3]; H69AR cells + 2 uM doxorubicin): 6.16% (inactive); viability [3, 6]: 84.4%; viability [3, 7]: 90.6%; inhibition [4]: -7.24% (inactive); inhibition [5]: -0.79% (inactive)

**Q.** What does the source list for `O=C(Nc1cc(C(F)(F)F)ccc1Cl)C1CCN(c2nnc(-n3cccc3)s2)CC1`?
**A.** viability [1]: 80.2% (inactive); viability [2]: 70.9% (inactive); differential viability (reversal) ([3]; H69AR cells + 2 uM doxorubicin): 7.64% (inactive); viability [3, 6]: 63.3%; viability [3, 7]: 70.9%; inhibition [4]: -6% (inactive); inhibition [5]: 2.22% (inactive)

**Q.** For `c1ccc2[nH]c(CSc3nnc(-c4ccncc4)o3)nc2c1`, which viability [1] is on record?
**A.** Its viability is 104% (inactive).

**Q.** What about the viability [2] of the same molecule?
**A.** Its viability is 90.9% (inactive).

**Q.** What about the differential viability (reversal) ([3]; H69AR cells + 2 uM doxorubicin) of the same molecule?
**A.** The differential viability (reversal) was -5.82% (inactive).

**Q.** What about the viability [3, 6] of the same molecule?
**A.** The viability was 96.7%.

**Q.** What about the viability [3, 7] of the same molecule?
**A.** Its viability is 90.9%.

**Q.** What about the inhibition [4] of the same molecule?
**A.** Its inhibition is -2.24% (inactive).

**Q.** And the inhibition [5]?
**A.** The inhibition was 2.06% (inactive).

**Q.** For `Cc1ccc(NC(=O)c2ccco2)cc1NC(=O)CSc1nnc(-c2cccs2)n1C`, which viability [1] is on record?
**A.** The viability was 112% (inactive).

**Q.** What about the viability [2] of the same molecule?
**A.** The viability was 99.8% (inactive).

**Q.** And the differential viability (reversal) ([3]; H69AR cells + 2 uM doxorubicin)?
**A.** Its differential viability (reversal) is 23.4% (inactive).

**Q.** And the viability [3, 6]?
**A.** The viability was 76.4%.

**Q.** What about the viability [3, 7] of the same molecule?
**A.** Its viability is 99.8%.

**Q.** And the inhibition [4]?
**A.** The inhibition was -6.13% (inactive).

**Q.** And the inhibition [5]?
**A.** Its inhibition is 2.38% (inactive).

**Q.** Which viability [1] does the source give for `CC(=O)Nc1ccc(NC(=O)c2ccccc2F)cc1` here?
**A.** The viability was 110% (inactive).

**Q.** What about the viability [2] of the same molecule?
**A.** The viability was 108% (inactive).

**Q.** And the differential viability (reversal) ([3]; H69AR cells + 2 uM doxorubicin)?
**A.** Its differential viability (reversal) is 16.1% (inactive).

**Q.** What about the viability [3, 6] of the same molecule?
**A.** The viability was 92.2%.

**Q.** What about the viability [3, 7] of the same molecule?
**A.** Its viability is 108%.

**Q.** And the inhibition [4]?
**A.** The inhibition was -1.82% (inactive).

**Q.** What about the inhibition [5] of the same molecule?
**A.** The inhibition was -4.13% (inactive).

**Q.** With `CCOC(=O)c1nnn(-c2nonc2NC(C)=O)c1C` as the molecule, how does the viability [1] read?
**A.** The viability was 91.7% (inactive).

**Q.** And the viability [2]?
**A.** Its viability is 98.2% (inactive).

**Q.** And the differential viability (reversal) ([3]; H69AR cells + 2 uM doxorubicin)?
**A.** The differential viability (reversal) was 1.68% (inactive).

**Q.** What about the viability [3, 6] of the same molecule?
**A.** The viability was 96.5%.

**Q.** And the viability [3, 7]?
**A.** The viability was 98.2%.

**Q.** What about the inhibition [4] of the same molecule?
**A.** The inhibition was -0.65% (inactive).

**Q.** What about the inhibition [5] of the same molecule?
**A.** Its inhibition is -4.13% (inactive).
